The test system of series [1] is Rattus norvegicus. Briefly: Antidepressant activity in ip dosed Sprague-Dawley rat model of reserpine-induced depression assessed as increase in sugar consumption treated twice daily for 2 weeks measured after 2 days of […] followed by 20 hrs water depletion and fasting by sugar water preference test. It is filed as functional, organism-based. The method, boiled down:
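Reserpine model (4 mg/Kg ip daily) in female SD rats, treated ip twice daily for two weeks in DMSO/Tween 80/glucose vehicle. Drinking water replaced with 10% sucrose for 48 h, then food and water withheld for 20 h. Rats then given 10% sucrose and intake volume measured. n=8, mean ± SD.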

The test system of the next series is NIH3T3. Briefly: Cytotoxicity against mouse NIH/3T3 cells assessed as reduction in cell viability after 24 hrs by MTT assay. The following applies: Mus musculus, NIH3T3, 24 h. It is filed as cell-based. The method, boiled down:
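NIH3T3 cells in DMEM with 10 % FBS at 37 °C, 5 % CO₂, grown overnight, then inhibitor added for 24 h; viability read by MTT.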
(In general: Tetrazolium dyes change colour on reduction, which living cells bring about.)

A short description of series [2]: Drug concentration in Sprague-Dawley rat brain at 48 mg/kg, ip after 4 hrs by LC-MS/MS analysis. As to conditions: read-out: Drug uptake. In kind it is ADME, organism-based. The method in brief:
(§1)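 Nine female SD rats, three per time point, single ip dose of 48 mg/Kg. At 0.5, 2 and 4 h rats were anesthetized with CO2. Heart blood was taken into EDTA-K2 and centrifuged 1500 g, 10 min, for plasma. Brain was weighed and homogenized 1:5 in 20% methanol-water. LC-MS/MS on a C18 column. Mean of 3.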

Series [3] in a line: Ratio of drug uptake in Sprague-Dawley rat brain to plasma at 48 mg/kg, ip after 30 mins by LC-MS/MS analysis. As to conditions: read-out: BPR. In kind it is ADME, organism-based. The method in brief:
as §1

For series [4], the system named is Rattus norvegicus. Briefly: Antidepressant activity in Sprague-Dawley rat model of reserpine-induced depression assessed as increase in frequency of upright at 6 to 24 mg/kg, ip administered twice daily for 2 weeks measured for 5 mins by open field test. In kind it is functional, organism-based. The method in brief:
(§2)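 Female SD rats (6-8 weeks, 200 g) given reserpine 4 mg/Kg ip daily to induce depression; test agent in 5% DMSO, 2% Tween 80, 5% glucose, ip twice daily for two weeks. Open field: 100×100 cm box, 25 squares, walls about 42 cm, tested 7:30–12:00. Rat placed in central square; centre time, grid crossings, rearing and grooming recorded over 5 min. n=8, mean ± SD.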

Series [5] in a line: Drug concentration in Sprague-Dawley rat plasma at 48 mg/kg, ip after 4 hrs by LC-MS/MS analysis. It is filed as ADME, organism-based. The method in brief: as §1
Series [6] can be described thus: Ratio of drug uptake in Sprague-Dawley rat brain to plasma at 48 mg/kg, ip after 4 hrs by LC-MS/MS analysis. The following applies: read-out: BPR. It is filed as ADME, organism-based. The method in brief: as §1
Series [7] is described as follows: Drug concentration in Sprague-Dawley rat brain at 48 mg/kg, ip after 2 hrs by LC-MS/MS analysis. In kind it is ADME, organism-based. The following applies: read-out: Drug uptake. The method in brief: as §1
For series [8], the system named is Rattus norvegicus. Briefly: Reversal of reserpine-induced inhibition of neurogenesis in ip dosed Sprague-Dawley rat hippocampus administered twice daily for 2 weeks by EDU-incorporation assay. It is filed as functional, organism-based. The method in brief:
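Rats given EDU 8 mg/kg twice in 1 day and sacrificed 96 h later. Brains shock-frozen and sectioned, washed with 2 mg/mL glycine and PBS, stained with 1X Click-iT solution for 30 min, washed with 0.5% Triton X-100. Counterstained with 1X Hoechst 33342 for 30 min, then imaged by fluorescence microscopy. n=5.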

Series [9] has as its system Rattus norvegicus. Briefly: Antidepressant activity in Sprague-Dawley rat model of reserpine-induced depression assessed as increase in grooming frequency at 6 to 24 mg/kg, ip administered twice daily for 2 weeks measured for 5 mins by open field test. In kind it is functional, organism-based. The method, boiled down: as §2
The nature of series [10]: Drug concentration in Sprague-Dawley rat brain at 48 mg/kg, ip after 0.5 hrs by LC-MS/MS analysis. In kind it is ADME, organism-based. As to conditions: read-out: Drug uptake. The method in brief: as §1
Series [11] in a line: Drug concentration in Sprague-Dawley rat plasma at 48 mg/kg, ip after 0.5 hrs by LC-MS/MS analysis. In kind it is ADME, organism-based. The method in brief: as §1
Series [12] has as its target T1, Sphingomyelin phosphodiesterase (Homo sapiens, UniProt P17405).
T1 sequence (P17405 whole entry): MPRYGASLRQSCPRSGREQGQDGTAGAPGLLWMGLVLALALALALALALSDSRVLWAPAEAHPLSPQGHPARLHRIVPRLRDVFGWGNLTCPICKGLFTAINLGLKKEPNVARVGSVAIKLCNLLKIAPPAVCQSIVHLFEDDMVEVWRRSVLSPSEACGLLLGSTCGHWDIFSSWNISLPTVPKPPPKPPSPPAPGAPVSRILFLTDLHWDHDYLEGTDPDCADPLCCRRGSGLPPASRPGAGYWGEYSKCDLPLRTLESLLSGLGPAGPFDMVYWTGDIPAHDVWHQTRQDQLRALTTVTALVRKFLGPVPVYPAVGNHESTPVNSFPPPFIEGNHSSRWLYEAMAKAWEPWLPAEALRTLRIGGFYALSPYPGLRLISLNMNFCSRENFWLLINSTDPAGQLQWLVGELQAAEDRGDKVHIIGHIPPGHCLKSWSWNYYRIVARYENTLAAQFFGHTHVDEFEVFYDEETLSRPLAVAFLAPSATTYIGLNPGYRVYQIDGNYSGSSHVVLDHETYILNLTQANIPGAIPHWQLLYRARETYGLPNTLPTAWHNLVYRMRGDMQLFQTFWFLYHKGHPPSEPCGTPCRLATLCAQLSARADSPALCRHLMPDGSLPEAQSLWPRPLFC
Briefly: Inhibition of recombinant human acid sphingomyelinase (His62 to Pro628 residues) using NBD-sphingomyelin as substrate after 30 mins by fluorescence based assay. The method in brief: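 Buffer 100 mM sodium acetate pH 4.7, 1% Triton X-100, 40 mM CaCl2, 100 μM ZnCl2. Inhibitors in DMSO at various concentrations, 37 °C, 30 min. NBD-ceramide fluorescence after chloroform/methanol extraction and TLC.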

For series [13], the system named is Rattus norvegicus. Briefly: Antidepressant activity in Sprague-Dawley rat model of reserpine-induced depression assessed as reduction in total time spent in center at 6 to 24 mg/kg, ip administered twice daily for 2 weeks measured for 5 mins by open field test. In kind it is functional, organism-based. The method in brief: as §2
The test system of series [14] is Rattus norvegicus. Briefly: In vivo inhibition of acid sphingomyelinase in Sprague-Dawley rat model of reserpine-induced depression assessed as reduction in enzyme activity in cerebral cortex at 24 mg/kg, ip administered twice daily for 2 weeks measured post-last dose by NBD-sphingomyelin substrate-based fluorescence assay (reference value: 53%). On the set-up: scale not given: the % may be the effect or the level left.

Series [15] deals with Rattus norvegicus. Briefly: Antidepressant activity in Sprague-Dawley rat model of reserpine-induced depression assessed as increase in times passing the grid at 6 to 24 mg/kg, ip administered twice daily for 2 weeks measured for 5 mins by open field test. It is filed as functional, organism-based. The method in brief:
as §2

Series [16] relates to Rattus norvegicus. Briefly: In vivo inhibition of acid sphingomyelinase in Sprague-Dawley rat model of reserpine-induced depression assessed as residual enzyme activity in hippocampus at 24 mg/kg, ip administered twice daily for 2 weeks measured post-last dose by NBD-sphingomyelin substrate-based fluorescence assay (reference value: 73%). In kind it is functional. The method in brief: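 Cortex and hippocampus taken from half brain of reserpine-model rats treated ip twice daily for two weeks. Total protein by BCA. ASM assay on 300 μg protein with 4 μg NBD-sphingomyelin, run as the in vitro assay. NBD-ceramide fluorescence on TLC, expressed relative to normal control set at 100%. n=5, mean ± SD.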

Series [17] can be described thus: Drug concentration in Sprague-Dawley rat plasma at 48 mg/kg, ip after 2 hrs by LC-MS/MS analysis. In kind it is ADME, organism-based. The method in brief: as §1

Each structure is given as a SMILES string. Active and inactive are the calls of the source. The rule behind the calls is not given here.

Regarding `O=C(NO)c1cc(OCc2ccc(-c3ccc(Cl)cc3)cc2)no1`, the Activity result with Rattus norvegicus [1] is “Dose-dependent effect”; with Rattus norvegicus [8] it was “Dose-dependent effect”; in the series on Rattus norvegicus [14], 27%; in the series on Rattus norvegicus [16], 33%. Further, the IC50 was determined as 161 µM with NIH3T3 and 3.37 µM in series [12]. In addition, the concentration at 4 h was determined as 1300 ng/g in series [2] and 144 ng/mL in series [5]. In addition, the Kp at 0.5 h in series [3] came to 2.94. Moreover, the result in the series with Rattus norvegicus [4], in the series with Rattus norvegicus [9], with Rattus norvegicus [13] and with Rattus norvegicus [15] was Active. Moreover, the Kp at 4 h in series [6] stood at 9.55. For the same compound, the concentration at 2 h in series [7] was determined as 4760 ng/g; in [17], 762 ng/mL. Further, the results for the concentration at 0.5 h in [10] and in series [11] were 2120 ng/g and 709 ng/mL, respectively.

A word on the IC50: it is the midpoint of a concentration-inhibition curve.

These data come from ChEMBL document CHEMBL4376888, “Discovery of Potent, Selective, and Direct Acid Sphingomyelinase Inhibitors with Antidepressant Activity” (J Med Chem, 2020).
